# Results pooled from the literature.
# Each line is one published result; the experiments were not run side by side.
# DHODH: Dihydroorotate dehydrogenase (quinone), mitochondrial (DHODH, Homo sapiens, UniProt Q02127)
# SCTR: Secretin receptor (SCTR, Homo sapiens, UniProt P47872)
# PIK3CG: Phosphatidylinositol 4,5-bisphosphate 3-kinase catalytic subunit gamma isoform (PIK3CG, Homo sapiens, UniProt P48736)
Structure (SMILES),target,assay,measurement,value
Cc1noc(C)c1-c1cc(Cl)c(Nc2ccccc2C(=O)O)c(Cl)c1,DHODH,"enzyme activity, inhibitor, absorbance",IC50,1.4 µM
Cc1ccc(N/C(=N\c2nnc(C(C)(C)C)s2)N2N=C(C(C)(C)C)SC2c2cc(F)c(F)c(F)c2)cc1C (centres unmarked),SCTR,"cAMP, agonist, TR-FRET",EC50,> 50 µM
CCn1ncc2c([C@](O)(c3ccc(C(F)(F)F)c(Cl)c3)C3CC3)n(C)nc2c1=O,DHODH,"enzyme activity, inhibitor",IC50,> 100 µM
CNC[C@H](O)c1cccc(O)c1,"Alpha-1D adrenergic receptor (ADRA1D, Homo sapiens, UniProt P25100)","calcium signal, agonist",EC50,0.0174 µM
CCn1cc(C2CC2)c2c(CN3CCC(C)(F)CC3)n(C)nc2c1=O,DHODH,"enzyme activity, inhibitor, absorbance",IC50,> 100 µM
Cc1nc(N(C)c2ccc3c(c2)/C(=C/c2ccccc2Cl)C(=O)N3C)c2ccccc2n1,PIK3CG,"enzyme activity, inhibitor, ADP detection",IC50,0.105 µM
CCCc1ccc(/N=C(/Nc2nnc(C)s2)N2N=C(C)SC2c2ccc(C)cc2)cc1 (centres unmarked),SCTR,"cAMP, agonist, TR-FRET",EC50,> 50 µM
Cc1nc(Nc2ccc3c(c2)CC(=O)N3)c2ccccc2n1,PIK3CG,"enzyme activity, inhibitor, ADP detection",IC50,0.568 µM
CCn1cc(C)c2c(C(O)c3ccc(Cl)c(F)c3)n(C)nc2c1=O (centres unmarked),DHODH,"enzyme activity, inhibitor",IC50,> 100 µM
CC1=NN(/C(=N/c2nnc(C)s2)Nc2ccc(C)c(C)c2)C(c2ccc(-c3cccc(C(F)(F)F)c3)cc2)S1 (centres unmarked),SCTR,"cAMP, agonist, TR-FRET",EC50,0.5 µM
Cn1nc2c(=O)n(C3CC3)nc(C3CC3)c2c1Cc1ccc(C(F)(F)F)c(F)c1,DHODH,"enzyme activity, inhibitor",IC50,2.3 µM
COc1cc2ncnc(Nc3ccc4c(c3)/C(=C/c3ccccc3)C(=O)N4C)c2cc1OC,PIK3CG,"enzyme activity, inhibitor, ADP detection",IC50,0.194 µM
NC(=O)c1cccc(C#CCN(CC[C@H](N)C(=O)O)C[C@H]2O[C@@H](n3cnc4c(N)ncnc43)[C@H](O)[C@@H]2O)c1,"Serine hydroxymethyltransferase, mitochondrial (SHMT2, Homo sapiens, UniProt P34897)","binding, MST",Kd,66 µM
COc1cc2ncnc(N(C)c3ccc4c(c3)/C(=C/c3cccc(Cl)c3)C(=O)N4C)c2cc1OC,PIK3CG,"enzyme activity, inhibitor, ADP detection",IC50,0.118 µM
CCCc1cc(C(=O)Nc2ccc(C(C)=O)cc2)c(NC(=O)c2ccccc2)s1,"Prostaglandin G/H synthase 2 (PTGS2, Homo sapiens, UniProt P35354)","enzyme activity, inhibitor",IC50,1.23 µM
Cc1nn(C2CC2)c(=O)c2nn(C)c(Cc3ccc(C(F)(F)F)c(C#N)c3)c12,DHODH,"enzyme activity, inhibitor",IC50,30 µM
Cc1nc(Nc2ccc3c(c2)/C(=C/c2ccccc2)C(=O)N3C)c2ccccc2n1,PIK3CG,"enzyme activity, inhibitor, ADP detection",IC50,0.113 µM
